Data: ChEMBL document CHEMBL4052792, “3-Hydroxykynurenine, a Tryptophan Metabolite Generated during the Infection, Is Active Against Trypanosoma cruzi” (ACS Med Chem Lett, 2017)
Activity calls are given as the source filed them. The calls are words filed in the database; no cut-off is given here.

Tests used:
Trypanosoma cruzi [1] = assay: Trypanocidal activity against Trypanosoma cruzi Tulahuen trypomastigotes infected in mouse whole blood assessed as increase in parasite death at 0.2 uM by trypan blue assay; assay type: functional; settings: TDE = time-dependent effect
Trypanosoma cruzi [2] = assay: Trypanocidal activity against Trypanosoma cruzi Tulahuen trypomastigotes assessed as reduction in parasites after 72 hrs by trypan blue assay; assay type: functional
Procedure, shortened: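 Bloodstream trypomastigotes were incubated at 37 °C in culture medium alone or with increasing doses for 24, 48 and 72 h. Parasite death was scored as percentage by trypan blue exclusion. Results are means ± SD of three independent experiments.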

Trypanosoma cruzi [3] = assay: Trypanocidal activity against Trypanosoma cruzi Tulahuen trypomastigotes infected in mouse whole blood assessed as viable trypomastigote cells at 20 uM after 96 hrs by trypan blue assay relative to control; assay type: functional
Procedure, shortened: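 Trypomastigotes were exposed to 20 μM in 100% whole blood at 37 °C. Viable parasites were counted after 24, 48, 72 and 96 h. Results are means ± SD of three independent experiments.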

Trypanosoma cruzi [4] = assay: Reduction of mitochondrial membrane potential in Trypanosoma cruzi Tulahuen trypomastigotes after 24 hrs by Rh123/PI staining-based flow cytometric analysis; assay type: functional
Procedure, shortened: (§1)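 Trypomastigotes were treated with 3-HK for 24 h at 37 °C, then incubated with PI plus Rh123. Rh123 fluorescence was read by flow cytometry in PI-negative (live) parasites. The depolarized fraction was taken as the low-fluorescence M2 population. Index of variation = (treated median − control median)/control median. Three experiments were run.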

Trypanosoma cruzi [5] = assay: Induction of mitochondrial membrane depolarization in Trypanosoma cruzi Tulahuen trypomastigotes at 0.2 uM after 24 hrs by Rh123/propidium iodide staining-based flow cytometric analysis (reference value: 3.25 +/- 1.66%); assay type: functional; procedure, shortened: as §1
Trypanosoma cruzi [6] = assay: Induction of mitochondrial membrane potential reduction in Trypanosoma cruzi Tulahuen trypomastigotes up to 4000 uM after 24 hrs by Rh123/propidium iodide staining-based flow cytometric analysis (reference value: 3.25 +/- 1.66%); assay type: functional; parameters: scale not given: the % may be the effect or the level left; procedure, shortened: as §1
Trypanosoma cruzi [7] = assay: Trypanocidal activity against Trypanosoma cruzi Tulahuen amastigotes infected in BALB/C mouse bone marrow derived macrophages assessed as decrease in intracellular parasite growth after 72 hrs by immunofluorescence assay; assay type: functional, cell-based
Procedure, shortened: (§2)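 Macrophages were infected with trypomastigotes and treated with 3-HK for 24 h. Immunofluorescence counts were made at 72 h post-infection. Intracellular parasites per 200 cells were expressed relative to medium-treated cultures, and infected cells were counted among 200 macrophages. Data are means ± SD of four independent experiments.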

Trypanosoma cruzi [8] = assay: Trypanocidal activity against Trypanosoma cruzi Tulahuen amastigotes infected in BALB/C mouse bone marrow derived macrophages assessed as decrease in parasite infected macrophages at 200 uM after 72 hrs by immunofluorescence assay; assay type: functional; procedure, shortened: as §2
Trypanosoma cruzi [9] = assay: Trypanocidal activity against Trypanosoma cruzi Tulahuen amastigotes infected in BALB/C mouse bone marrow derived macrophages assessed as parasite infected macrophages at 800 uM treated for 24 hrs followed by compound washout measured after 48 hrs by immunofluorescence assay (reference value: 26.84 +/- 7.81%); assay type: functional
Trypanosoma cruzi [10] = assay: Trypanocidal activity against Trypanosoma cruzi Tulahuen amastigotes infected in BALB/C mouse bone marrow derived macrophages assessed as parasite infected macrophages at 1200 uM treated for 24 hrs followed by compound washout measured after 48 hrs by immunofluorescence assay (reference value: 26.84 +/- 7.81%); assay type: functional
Trypanosoma cruzi [11] = assay: Trypanocidal activity against Trypanosoma cruzi Tulahuen amastigotes infected in BALB/C mouse bone marrow derived macrophages assessed as parasite infected macrophages at 1800 uM treated for 24 hrs followed by compound washout measured after 48 hrs by immunofluorescence assay (reference value: 26.84 +/- 7.81%); assay type: functional
Trypanosoma cruzi [12] = assay: Trypanocidal activity against Trypanosoma cruzi Tulahuen amastigotes infected in BALB/C mouse bone marrow derived macrophages assessed as parasite infected macrophages at 2000 uM treated for 24 hrs followed by compound washout measured after 48 hrs by immunofluorescence assay (reference value: 26.84 +/- 7.81%); assay type: functional
Trypanosoma cruzi [13] = assay: Trypanocidal activity against Trypanosoma cruzi Tulahuen amastigotes infected in BALB/C mouse bone marrow derived macrophages assessed as endocytic index at 800 uM treated for 24 hrs followed by compound washout measured after 48 hrs by immunofluorescence assay (reference value: 213.66 +/- 58.79); assay type: functional
Trypanosoma cruzi [14] = assay: Trypanocidal activity against Trypanosoma cruzi Tulahuen amastigotes infected in BALB/C mouse bone marrow derived macrophages assessed as reduction in parasite infected macrophages at 0.2 uM after 72 hrs by immunofluorescence assay relative to control; assay type: functional
Trypanosoma cruzi [15] = assay: Trypanostatic activity against Trypanosoma cruzi Tulahuen amastigotes infected in BALB/C mouse bone marrow derived macrophages assessed as swollen mitochondrion at 20 uM after 24 hrs by transmission electron microscopic analysis; assay type: functional
Procedure, shortened: (§3)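 Bone marrow-derived macrophages were infected for 24 h, then exposed to 20 μM for 24 h or left untreated. Intracellular amastigote ultrastructure was examined by transmission electron microscopy, covering mitochondrion, nucleus, kinetoplast, flagellum, flagellar pocket, subpellicular microtubules and cytoplasmic structures.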

Trypanosoma cruzi [16] = assay: Trypanostatic activity against Trypanosoma cruzi Tulahuen amastigotes infected in BALB/C mouse bone marrow derived macrophages assessed as formation of low electrodense structures in parasite cytoplasm at 20 uM after 24 hrs by transmission electron microscopic analysis; assay type: functional; procedure, shortened: as §3
Trypanosoma cruzi [17] = assay: Trypanostatic activity against Trypanosoma cruzi Tulahuen amastigotes infected in BALB/C mouse bone marrow derived macrophages assessed as kinetoplast structure disorganization at 20 uM after 24 hrs by transmission electron microscopic analysis; assay type: functional; procedure, shortened: as §3
Trypanosoma cruzi [18] = assay: Trypanostatic activity against Trypanosoma cruzi Tulahuen amastigotes infected in BALB/C mouse bone marrow derived macrophages assessed as effect on flagellum structure at 20 uM after 24 hrs by transmission electron microscopic analysis; assay type: functional; procedure, shortened: as §3
Jurkat = assay: Cytotoxicity against human Jurkat cells assessed as reduction in cell viability at 1200 to 2000 uM after 48 hrs by trypan blue exclusion assay; assay type: cell-based
Procedure, shortened: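 Human PBMC and Jurkat cells were treated for 48 h with a range of 3-HK concentrations or left untreated. Viable cells were counted under light microscopy by trypan blue exclusion. Data are means ± SD of four independent experiments.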

[19] = Induction of apoptosis in BALB/C mouse BMDM assessed as cells with hypodiploid DNA content at 2 uM after 24 hrs by FITC/propidium iodide staining based flow cytometric analysis (reference value: 29.9%); assay type: functional
[20] = Induction of apoptosis in BALB/C mouse BMDM assessed as cells with hypodiploid DNA content at 200 uM after 24 hrs by FITC/propidium iodide staining based flow cytometric analysis (reference value: 29.9%); assay type: functional
[21] = Induction of apoptosis in BALB/C mouse BMDM assessed as cells with hypodiploid DNA content at 1200 uM after 24 hrs by FITC/propidium iodide staining based flow cytometric analysis (reference value: 29.9%); assay type: functional
[22] = Induction of apoptosis in BALB/C mouse BMDM assessed as cells with hypodiploid DNA content at 2000 uM after 24 hrs by FITC/propidium iodide staining based flow cytometric analysis (reference value: 29.9%); assay type: functional
Enterococcus faecalis = assay: Antimicrobial activity against vancomycin-resistant Enterococcus faecalis NCTC12201 after 8 hrs; assay type: functional; settings: NCTC12201, 8 h
Candida albicans = assay: Antimicrobial activity against Candida albicans ATCC10231 after 10 to 20 hrs; assay type: functional
Trypanosoma cruzi [23] = assay: Trypanocidal activity against Trypanosoma cruzi Tulahuen trypomastigotes infected in BALB/C mouse bone marrow derived macrophages assessed as induction of cell lysis at trypomastigote stage after 24 hrs

Nc1c(O)cccc1C(=O)C[C@H](N)C(=O)O
Activity (Trypanosoma cruzi [1]): Tde
IC50 (Trypanosoma cruzi [2]): 20 to 200 µM
Activity (Trypanosoma cruzi [3]): 50%
Activity (Trypanosoma cruzi [4]): Dose-dependent effect
Activity (Trypanosoma cruzi [5]): 3.88%
Activity (Trypanosoma cruzi [6]): 8 - 12%
Activity (Trypanosoma cruzi [7]): Dose-dependent effect
Activity (Trypanosoma cruzi [8]): Active
Activity (Trypanosoma cruzi [9]): 15.1%
Activity (Trypanosoma cruzi [10]): 14.83%
Activity (Trypanosoma cruzi [11]): 14.32%
Activity (Trypanosoma cruzi [12]): 16.31%
Activity (Trypanosoma cruzi [13]): 99.39
inhibition at 0.2 µM (Trypanosoma cruzi [14]): 59%
Activity (Trypanosoma cruzi [15]): Active
Activity (Trypanosoma cruzi [16]): Active
Activity (Trypanosoma cruzi [17]): Active
Activity (Trypanosoma cruzi [18]): inactive
Activity (Jurkat): Toxic
Activity [19]: 28.2%
Activity [20]: 35.4%
Activity [21]: 26.3%
Activity [22]: 26.4%
IC50 (Enterococcus faecalis): 30 to 137 µM
IC50 (Candida albicans): 30 to 137 µM
IC50 (Trypanosoma cruzi [23]): 1200 µM
